Results reported in ChEMBL document CHEMBL1122123 (1982).

Legend:
Format in all cases: functional
lizard = assay: In vitro potency of compound to stimulate melanosome dispersion in lizard skin relative to alpha-MSH
Summary of the method: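 Isolated Anolis carolinensis lizard skins were scored in vitro for melanosome dispersion (darkening) across the entire dose-response range. Relative potency is the ratio of the α-MSH concentration giving 50% response to the peptide concentration giving 50% response.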

[1] = In vitro potency of compound to stimulate adenylate cyclase activity in melanoma cells relative to alpha-MSH
Summary of the method: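 Particulate membranes from Cloudman S-91 mouse melanoma tumors grown in DBA/2J mice were used as a cell-free system, 56 μg of protein per assay. Adenylate cyclase activity was measured as conversion of [α-³²P]ATP to [³²P]cAMP, with cAMP isolated by the Salomon method. Full dose-response curves were run in triplicate. Potency is relative to α-MSH: concentration of α-MSH at 50% response divided by that of the peptide.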

[2] = system: Melanocyte-stimulating hormone receptor; assay: In vitro potency of compound to stimulate melanosome dispersion in frog (Rana pipiens) skin relative to alpha-MSH

| Compound | Potency [2] | Potency (lizard) | Potency [1] |
| --- | --- | --- | --- |
| CCCC[C@H](NC(C)=O)C(=O)N[C@@H](CCC(=O)O)C(=O)N[C@@H](Cc1c[nH]cn1)C(=O)N[C@@H](Cc1ccccc1)C(=O)N[C@@H](CCCN=C(N)N)C(=O)N[C@@H](Cc1c[nH]c2ccccc12)C(=O)NCC(N)=O | 0.002 | 0.06 | 0.09 |
| Ac-YEHFRWG-NH2 | 0.0002 | 0.0006 | 0.001 |
| CSCC[C@H](N)C(=O)N[C@@H](CCC(=O)O)C(=O)N[C@@H](Cc1c[nH]cn1)C(=O)N[C@@H](Cc1ccccc1)C(=O)N[C@@H](CCCN=C(N)N)C(=O)N[C@@H](Cc1c[nH]c2ccccc12)C(=O)NCC(=O)O | 1e-05 | 4e-05 | – |

Further lines, with some results ahead:

| Potency [2] | Compound | Potency (lizard) | Potency [1] |
| --- | --- | --- | --- |
| 0.02 | CCCC[C@H](NC(C)=O)C(=O)N[C@@H](CCC(=O)O)C(=O)N[C@@H](Cc1c[nH]cn1)C(=O)N[C@H](Cc1ccccc1)C(=O)N[C@@H](CCCN=C(N)N)C(=O)N[C@@H](Cc1c[nH]c2ccccc12)C(=O)NCC(N)=O | 10 | 7.7 |
| 0.0003 | CSCC[C@H](NC(C)=O)C(=O)N[C@@H](CCC(=O)O)C(=O)N[C@@H](Cc1c[nH]cn1)C(=O)N[C@@H](Cc1ccccc1)C(=O)N[C@@H](CCCN=C(N)N)C(=O)N[C@@H](Cc1c[nH]c2ccccc12)C(=O)NCC(N)=O | 0.004 | – |
